High-throughput results from PubChem BioAssay.
TRPC6 activator = mouse TRPC6 channel activators, primary screen, cell-based, HEK293, membrane potential dye | Short transient receptor potential channel 6 (Mus musculus), Q61143 | HEK293-TRPC6 membrane potential dye fluorescence; active compounds read high | B-score at 10 µM | actives 0.13% (n = 310,000);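 active = B-score of the integrated fluorescence ratio above library mean plus 3 SD, and starting fluorescence ratio within library mean plus 5 SD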;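 note: higher score means more depolarization so channel activation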
TRPC4 agonist = activators of mouse TRPC4 channel, primary screen, Fluo4 calcium, HEK293 TRPC4beta/mu-opioid cells | Short transient receptor potential channel 4 (Mus musculus), Q9QUQ5 | Fluo4 calcium fluorescence; active compounds read high | B-score at 10 µM | actives 0.49% (n = 310,000) | AID 2237, 2010;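 active = B-score above 5 SD of library B-scores, and initial fluorescence ratio not above library mean plus 5 SD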;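 note: positive B-score marks a calcium rise read as TRPC4 activation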
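Test system: HEK293 cells stably co-expressing mouse TRPC4beta and mu-opioid receptor | Schedule: Fluo4 dye loading 45 min at room temperature, 110 s recording | Measured by: Kinetic Fluo4 calcium fluorescence, 5 s baseline at 1 Hz | Evaluation: B score of integrated ratio | Controls: Buffer (low) and maximal DAMGO (high)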
TRPC4 potent = positive allosteric modulators of TRPC4, primary screen, cell-based, mouse TRPC4beta, HEK293 mu-opioid, Fluo-4 calcium | DAMGO EC20, Fluo-4 Ca2+ flux; active compounds read high | actives 0.42% (n = 310,000) | B-score at 10 µM | Short transient receptor potential channel 4 (Mus musculus), Q9QUQ5 | AID 2227, 2009;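 active = B-score of calcium response area above 5 SD of library B-scores, with initial fluorescence ratio within 5 SD of library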;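 note: B-score of integrated fluorescence ratio over time as area under calcium response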
TRPC4 inh = inhibitors of mouse TRPC4 channel, primary screen, Fluo4 calcium, HEK293 TRPC4beta/mu-opioid cells | DAMGO-evoked Fluo4 calcium flux; active compounds read low | B-score at 10 µM | actives 0.39% (n = 300,000) | AID 2247, 2010;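 active = B-score over 3 SD under the library average, no early fluorescence shift, positive overall ratio signal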
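Assay system: HEK293 cells with stable TRPC4beta plus mu-opioid receptor expression; Probe or stimulus: DAMGO in two steps, submaximal then maximal; Dosing: single-point compound dosing; Measured by: Fluo4 calcium-dye fluorescence, kinetic read; Read-out basis: B score from integrated Fluo4 fluorescence ratio.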
TRPC6 inh = mouse TRPC6 channel inhibitors, primary screen, cell-based, HEK293, membrane potential dye. Short transient receptor potential channel 6 (Mus musculus), Q61143. ACh-evoked depolarization; active compounds read low. B-score at 10 µM. actives 1.1% (n = 310,000). AID 2553, 2010;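 active = B-score under library mean minus 3 SD, initial fluorescence not abnormally high, positive integrated signal ratio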;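 note: B-score derived from integrated fluorescence ratio over the kinetic read; more negative B-score means stronger inhibition of depolarization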
Kir21 inh = inhibitors of mouse Kir2.1 inward-rectifier potassium channel; actives 0.85% (n = 310,000); B-score at 10 µM; Inward rectifier potassium channel 2 (Mus musculus), P35561; HEK293-Kir2.1, FluxOR thallium flux fluorescence; active compounds read low;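 active = fluorescence ratio B-score at or below minus 3 SD of library scores, with starting-brightness B-score within 2 SD, cut at about -4.2 in these data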;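 note: channel flux triggered by added potassium and thallium sulfate stimulus; B-score of peak minus minimum fluorescence over baseline after thallium stimulus; more negative B-score means stronger Kir2.1 block with less thallium influx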
Target sequence (P35561 whole entry, looked up): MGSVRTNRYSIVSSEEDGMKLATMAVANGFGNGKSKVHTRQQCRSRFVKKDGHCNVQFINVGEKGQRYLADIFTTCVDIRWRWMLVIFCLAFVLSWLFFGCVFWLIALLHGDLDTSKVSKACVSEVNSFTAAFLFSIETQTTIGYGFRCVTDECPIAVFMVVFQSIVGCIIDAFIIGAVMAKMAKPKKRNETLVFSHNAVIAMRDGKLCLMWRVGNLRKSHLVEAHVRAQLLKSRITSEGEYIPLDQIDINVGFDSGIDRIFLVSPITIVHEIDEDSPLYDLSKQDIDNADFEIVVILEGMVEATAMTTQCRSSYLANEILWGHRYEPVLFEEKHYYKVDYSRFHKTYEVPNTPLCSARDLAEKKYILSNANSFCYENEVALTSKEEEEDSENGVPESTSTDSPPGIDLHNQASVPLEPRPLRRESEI
* marks the source's active call; other numbers are inactive results; i = inactive. Hits are enriched below; roughly 2.9% of the tested compounds scored in any of these assays.

SMILES | TRPC6 activator | TRPC4 agonist | TRPC4 potent | TRPC4 inh | TRPC6 inh | Kir21 inh
O=C(COc1ccc(S(=O)(=O)NCc2ccccc2)cc1Cl)NCc1ccccn1 | i | i | i | i | i | -1.4
O=C(COc1ncnc2sccc12)NC1CCS(=O)(=O)C1 (stereo not drawn) | i | i | i | i | i | -0.51
COc1ccc([N+](=O)[O-])c(OC)c1C(=O)NC(=O)Nc1c(F)c(F)c(F)c(F)c1F | i | i | i | i | i | 0.33
Cc1ccccc1C(=O)Nc1cc(S(=O)(=O)N2CCCCC2)ccc1N1CCN(C)CC1 | i | i | 11* | i | i | 1.5
COC(=O)C1=C(C)N(Cc2ccccc2)C(=S)N[C@H]1c1cccc(F)c1 | i | i | i | -5* | i | -0.04
Cc1cccc(-c2c3c(nc4c2c(=O)n(C)c(=O)n4C)-c2ccccc2C3O)c1 (stereo not drawn) | i | i | i | i | i | 0.96
CCOC(=O)C1=C(C)N(C)C(=S)NC1c1ccccc1Cl (stereo not drawn) | i | i | i | i | i | -2.1
CCOC(=O)c1cc(C)[nH]c1C | i | i | i | i | i | 0.02
CC(=O)c1ccc(NC(=O)CCCN2C(=O)C(c3ccccc3)Oc3cccnc32)cc1 (stereo not drawn) | i | i | i | i | i | -4.2*
COC(=O)[C@H](CC(C)C)NC(=O)NCc1ccc(Cl)cc1 | i | i | i | i | i | 0.93
O=C(NCc1ccco1)c1ccc2nc3sc4c(c3c(=O)n2c1)CCCC4 | i | i | i | -6* | i | -0.11
O=C(O)CCC(=O)NN1C(=O)c2ccccc2NC1c1ccc(F)cc1 (stereo not drawn) | i | i | 11* | i | i | 1.4
Nn1c(C2CCC2)nc2cc(Cl)ccc2c1=O | i | i | i | i | i | 1.5
O=C(c1cccs1)N1CCN(c2ncc(Br)cn2)CC1 | i | 175* | i | i | i | 1.1
COc1ccc(C2C(C(C)=O)=C(O)C(=O)N2c2ccc(Br)cc2)cc1 (stereo not drawn) | i | i | i | -5* | i | 0.18
CCOC(=O)c1c(N)sc2c(OCC)c(Br)ccc12 | i | i | i | i | i | -0.32
CN(CC(=O)NC1CCCc2ccccc21)C1CCCCC1 (stereo not drawn) | i | i | i | -5* | i | 1.2
O=C(CN1CCCCCC1)N1c2ccccc2Sc2ccccc21 | i | i | i | -7* | i | -2
CCOC(=O)c1c(-c2ccc(OC)cc2)oc2ccc(O)cc12 | i | i | 17* | i | i | 0.35
CCOc1ccccc1NC(=O)CSc1nccn1-c1ccccc1 | i | i | i | i | i | -7*
COc1cc2c(c(OC)c1OC)CCc1cnoc1-2 | i | i | i | i | i | -1.3
CCN1/C(=C/C=C/c2sc3ccccc3[n+]2CC)Sc2ccccc21 | i | 49* | i | i | i | -1.4
COc1ccc(Nc2cc(Nc3cc(OC)c(OC)c(OC)c3)ncn2)cc1 | i | i | i | i | i | -1.9
O=C(c1ccccc1Cl)N(Cc1ccc(Br)cc1)N1C(=O)CCCC1=O | i | i | i | i | i | 0.03
CCOc1cc(CNCCO)cc(Br)c1OCc1ccccc1 | i | i | i | i | i | -16*
SMILES | TRPC6 activator | TRPC4 agonist | TRPC4 potent | TRPC4 inh | TRPC6 inh | Kir21 inh
CCCCCOc1ccc(Br)cc1/C(C)=N/NC1=NCCN1 | i | i | i | i | -5.9* | -14*
O=C(Nc1ccc(Cl)c(Cl)c1)c1ccc(Cl)c(Cl)c1 | i | i | i | i | i | -0.45
COc1ccc(F)cc1S(=O)(=O)NCC1CCCO1 (stereo not drawn) | i | i | i | i | i | -0.09
NC(N)=N/N=C/c1ccc(OCc2ccc(Cl)cc2)cc1 | i | i | i | i | i | -9.8*
COc1ccc(C(C(=O)NCC2CCCO2)N(C(=O)CNC(=O)c2cccs2)c2ccc(C(C)=O)cc2)cc1OC (stereo not drawn) | i | i | i | i | i | 0.11
Cc1cccc(C)c1OCc1cc(C(=O)N2CCN(Cc3nccn3C)CC2)no1 | i | i | i | i | i | 1.1
Cc1ccc[n+](Cc2ccc([N+](=O)[O-])cc2)c1 | i | i | i | i | i | 0.25
c1ccc(Nc2ncnc3c2oc2ccccc23)cc1 | i | i | i | i | i | -0.38
Clc1ccc(OCCn2ccnc2)c(Cl)c1 | i | i | 14* | i | i | -2.5
Cc1cc(C(=O)CSc2nn3c(=O)c(C(C)(C)C)nnc3s2)c(C)n1C | i | i | i | i | i | 0.01
COc1cc(CNC(C)c2ccccc2)cc(Br)c1OCc1ccccc1 (stereo not drawn) | i | i | i | i | i | -1
Nc1[nH]c(=O)[nH]c(=O)c1N=Nc1ccc(C(=O)O)cc1 | i | i | i | i | i | 0.82
CC1=CC(C)(C)n2c(O)c(N=N)c3cc(C)cc1c32 | i | i | i | i | i | -8.7*
Cc1ccc2[nH]c(O)c(N=NC(=O)C3CC3c3ccccc3)c2c1Br (stereo not drawn) | i | i | i | i | i | 3.1
CC1CN(C(=O)CSc2nnc(-c3ccncc3)n2-c2ccccc2)CC(C)O1 (stereo not drawn) | i | i | i | i | i | -0.09
CCC(C)(C)NC(=O)C(c1ccccc1Cl)N(Cc1cccnc1)C(=O)CCC(=O)Nc1cc(C)on1 (stereo not drawn) | i | i | i | i | i | -0.38
Cc1ccc2nc3c(cc(C(=O)NC4CCCC4)c(=N)n3CCCn3ccnc3)c(=O)n2c1 | i | i | i | i | -5.5* | 0.01
COc1ccc(C(=O)C2CCCN(C(=O)c3csc(C(C)=O)c3)C2)c(C)c1 (stereo not drawn) | i | i | i | i | i | -0.57
CCC/C(O)=C1\C(=O)CCCC1=NCCc1c(C)[nH]c2ccc(C)cc12 | i | i | i | i | i | 1.6
O=C(C#Cc1ccccc1)Nc1cccc(F)c1 | i | i | i | i | i | -0.74
O=c1[nH]c(SCCOc2ccccc2F)nc2ccccc12 | i | i | i | i | i | 0.34
O=C(CN1C2=NCCCN2c2ccccc21)c1ccc(Br)s1 | i | i | i | i | i | 0.44
O=C(NCCc1ccccc1)c1cccc(N2CCCC2=O)c1 | i | i | i | i | i | -0.01
